Here are results for three molecules from ChEMBL document CHEMBL5257059, “Pyridine-Based 1,2,4-Triazolo-Tethered Indole Conjugates Potentially Affecting TNKS and PI3K in Colorectal Cancer” (ACS Med Chem Lett, 2023).

Activity calls are given as the source filed them. The calls are words filed in the database; no cut-off is given here.

Assay [1] relates to HT-29. Description: Induction of cell cycle arrest in human HT-29 cells assessed as accumulation of cells at S phase at 4 uM incubated for 24 hrs by RNase/PI staining based flow cytometry analysis (reference value: 17.934 %). The class given is functional. (In general: In flow cytometry, cells or beads pass a laser one at a time.)
The target in assay [2] is Glycogen synthase kinase-3 beta (Homo sapiens) (UniProt P49841). The assay is described as follows: Inhibition of GSK3beta phosphorylation in human HT-29 cells at 4 uM incubated for 72 hrs by Western blot analysis. It counts as cell-based. A general note: In western blotting, separated proteins are transferred to a membrane and probed.
The target in assay [3] is 182 kDa tankyrase-1-binding protein (Homo sapiens) (UniProt Q9C0C2). The assay is described as follows: Inhibition of TAB-182 phosphorylation in human HT-29 cells at 4 uM incubated for 72 hrs by Western blot analysis. It counts as cell-based.
Assay [4] deals with HT-29. Description: Induction of apoptosis in human HT29 cells assessed as increase in late apoptotic cells at 4 uM incubated for 24 hrs by annexin V/PI staining based flow cytometry analysis. The class given is functional, cell-based. Put shortly: (§1)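 Annexin/PI double staining of HT-29 cells after 24 h exposure at 1, 2 or 4 μM. Flow cytometry gated early apoptotic, late apoptotic and necrotic populations, reported as % of cells. Comparison to untreated control used two-way ANOVA followed by Tukey's post hoc analysis.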

In assay [5] the target is T1, Catenin beta-1 (Homo sapiens) (UniProt P35222).
T1 sequence (whole entry): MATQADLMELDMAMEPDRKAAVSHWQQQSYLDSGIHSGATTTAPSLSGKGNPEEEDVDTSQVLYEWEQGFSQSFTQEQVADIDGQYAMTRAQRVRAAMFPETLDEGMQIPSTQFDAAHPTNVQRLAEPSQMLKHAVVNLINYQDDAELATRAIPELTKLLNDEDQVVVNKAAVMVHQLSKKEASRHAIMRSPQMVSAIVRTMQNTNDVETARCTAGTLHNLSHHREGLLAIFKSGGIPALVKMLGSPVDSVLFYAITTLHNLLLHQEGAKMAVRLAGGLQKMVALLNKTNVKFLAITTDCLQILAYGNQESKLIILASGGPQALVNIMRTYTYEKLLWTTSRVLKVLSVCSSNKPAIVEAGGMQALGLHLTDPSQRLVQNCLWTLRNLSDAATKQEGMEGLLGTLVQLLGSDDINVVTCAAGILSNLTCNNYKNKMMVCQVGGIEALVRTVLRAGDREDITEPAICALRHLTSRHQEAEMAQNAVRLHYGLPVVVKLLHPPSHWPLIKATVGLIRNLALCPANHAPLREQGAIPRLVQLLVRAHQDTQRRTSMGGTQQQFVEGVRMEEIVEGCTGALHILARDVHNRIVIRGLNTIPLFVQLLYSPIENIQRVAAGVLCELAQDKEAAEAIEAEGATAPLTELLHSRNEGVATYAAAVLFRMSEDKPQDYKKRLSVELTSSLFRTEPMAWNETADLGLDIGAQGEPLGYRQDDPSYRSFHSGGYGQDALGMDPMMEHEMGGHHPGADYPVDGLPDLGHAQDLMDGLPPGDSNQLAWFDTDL
The assay is described as follows: Inhibition of beta-catenin phosphorylation in human HT-29 cells at 4 uM incubated for 72 hrs by Western blot analysis. It counts as cell-based.

The test system of assay [6] is HT-29. Description: Induction of cell cycle arrest in human HT-29 cells assessed as accumulation of cells at G0/G1 phase at 4 uM incubated for 24 hrs by RNase/PI staining based flow cytometry analysis (reference value: 50.206%). The class given is functional.
Assay [7] deals with Phosphatidylinositol 3-kinase regulatory subunit alpha (Homo sapiens) (UniProt P27986). The assay is described as follows: Inhibition of PI3K-P85 phosphorylation in human HT-29 cells at 4 uM incubated for 72 hrs by Western blot analysis. It counts as cell-based.
The test system of assay [8] is HT-29. The assay is described as follows: Inhibition of PI3K-p85 protein expression in human HT-29 cells at 4 uM incubated for 72 hrs by Western blot analysis. It counts as functional, cell-based.
Assay [9] concerns HT-29. The assay is described as follows: Inhibition of phosphorylated GSK-3beta protein expression in human HT-29 cells at 4 uM incubated for 72 hrs by Western blot analysis. It counts as functional, cell-based.
Assay [10] deals with HT-29. Description: Inhibition of AXIN-2 protein expression in human HT-29 cells at 4 uM incubated for 72 hrs by Western blot analysis. It counts as functional, cell-based.
Assay [11] relates to HT-29. The assay is described as follows: Induction of apoptosis in human HT29 cells assessed as increase in late apoptotic cells at 2 uM incubated for 24 hrs by annexin V/PI staining based flow cytometry analysis. It counts as functional, cell-based. Put shortly: as §1
The subject of assay [12] is HT-29. Description: Induction of cell cycle arrest in human HT-29 cells assessed as accumulation of cells at G2/M phase at 2 uM incubated for 24 hrs by RNase/PI staining based flow cytometry analysis (reference value: 23.695 %). The class given is functional.
In assay [13] the test system is HT-29. Description: Inhibition of AKT protein expression in human HT-29 cells at 2 uM incubated for 72 hrs by Western blot analysis. It counts as functional, cell-based.
In assay [14] the test system is HT-29. The assay is described as follows: Induction of apoptosis in human HT29 cells assessed as increase in early apoptotic cells at 2 uM incubated for 24 hrs by annexin V/PI staining based flow cytometry analysis. The class given is functional, cell-based. The gist of the method: as §1
For assay [15], the system named is HT-29. The assay is described as follows: Inhibition of APC protein expression in human HT-29 cells at 2 uM incubated for 72 hrs by Western blot analysis. The class given is functional, cell-based.
Assay [16] deals with Glycogen synthase kinase-3 beta (Homo sapiens) (UniProt P49841). Description: Inhibition of GSK3beta phosphorylation in human HT-29 cells at 2 uM incubated for 72 hrs by Western blot analysis. The class given is cell-based.
The subject of assay [17] is HT-29. Description: Inhibition of TAB-182 protein expression in human HT-29 cells at 2 uM incubated for 72 hrs by Western blot analysis. The class given is functional, cell-based.
The target in assay [18] is T1, Catenin beta-1 (Homo sapiens). The assay is described as follows: Inhibition of beta-catenin phosphorylation in human HT-29 cells at 2 uM incubated for 72 hrs by Western blot analysis. It counts as cell-based.
In assay [19] the test system is HT-29. The assay is described as follows: Induction of cell cycle arrest in human HT-29 cells assessed as accumulation of cells at G0/G1 phase at 2 uM incubated for 24 hrs by RNase/PI staining based flow cytometry analysis (reference value: 50.206%). It counts as functional.
Assay [20] relates to HT-29. The assay is described as follows: Inhibition of phosphorylated PI3K-p85 protein expression in human HT-29 cells at 1 uM incubated for 72 hrs by Western blot analysis. It counts as functional, cell-based.
Assay [21] relates to HT-29. The assay is described as follows: Inhibition of TAB-182 protein expression in human HT-29 cells at 1 uM incubated for 72 hrs by Western blot analysis. It counts as functional, cell-based.
Assay [22] has as its system HT-29. Description: Induction of cell cycle arrest in human HT-29 cells assessed as accumulation of cells at G0/G1 phase at 1 uM incubated for 24 hrs by RNase/PI staining based flow cytometry analysis (reference value: 50.206%). The class given is functional.
Assay [23] deals with HT-29. The assay is described as follows: Inhibition of phosphorylated GSK-3beta protein expression in human HT-29 cells at 1 uM incubated for 72 hrs by Western blot analysis. The class given is functional, cell-based.
For assay [24], the system named is HT-29. Description: Inhibition of beta-actin protein expression in human HT-29 cells at 1 uM incubated for 72 hrs by Western blot analysis. It counts as functional, cell-based.
Assay [25] relates to HT-29. The assay is described as follows: Inhibition of APC protein expression in human HT-29 cells at 1 uM incubated for 72 hrs by Western blot analysis. The class given is functional, cell-based.
Assay [26] has as its system HT-29. The assay is described as follows: Inhibition of GSK-3beta protein expression in human HT-29 cells at 1 uM incubated for 72 hrs by Western blot analysis. The class given is functional, cell-based.
For assay [27], the system named is HT-29. Description: Inhibition of PI3K-p85 protein expression in human HT-29 cells at 1 uM incubated for 72 hrs by Western blot analysis. It counts as functional, cell-based.
The test system of assay [28] is HT-29. The assay is described as follows: Induction of apoptosis in human HT29 cells assessed as increase in late apoptotic cells at 1 uM incubated for 24 hrs by annexin V/PI staining based flow cytometry analysis. It counts as functional, cell-based. The gist of the method:
as §1

Chain of Glycogen synthase kinase-3 beta (Homo sapiens) (P49841 whole entry, looked up): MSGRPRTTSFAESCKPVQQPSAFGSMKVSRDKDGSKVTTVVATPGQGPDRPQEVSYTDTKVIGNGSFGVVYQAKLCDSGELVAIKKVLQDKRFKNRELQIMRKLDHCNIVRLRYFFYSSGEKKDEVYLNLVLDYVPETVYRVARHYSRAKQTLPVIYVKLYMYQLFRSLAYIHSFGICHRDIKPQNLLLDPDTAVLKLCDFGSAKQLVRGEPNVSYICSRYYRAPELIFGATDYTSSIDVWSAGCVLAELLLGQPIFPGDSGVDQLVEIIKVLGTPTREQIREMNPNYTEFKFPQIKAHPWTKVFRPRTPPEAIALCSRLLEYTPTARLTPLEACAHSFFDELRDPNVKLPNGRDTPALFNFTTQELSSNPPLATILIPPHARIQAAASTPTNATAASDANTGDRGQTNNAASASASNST
Chain of Phosphatidylinositol 3-kinase regulatory subunit alpha (Homo sapiens) (P27986 whole entry): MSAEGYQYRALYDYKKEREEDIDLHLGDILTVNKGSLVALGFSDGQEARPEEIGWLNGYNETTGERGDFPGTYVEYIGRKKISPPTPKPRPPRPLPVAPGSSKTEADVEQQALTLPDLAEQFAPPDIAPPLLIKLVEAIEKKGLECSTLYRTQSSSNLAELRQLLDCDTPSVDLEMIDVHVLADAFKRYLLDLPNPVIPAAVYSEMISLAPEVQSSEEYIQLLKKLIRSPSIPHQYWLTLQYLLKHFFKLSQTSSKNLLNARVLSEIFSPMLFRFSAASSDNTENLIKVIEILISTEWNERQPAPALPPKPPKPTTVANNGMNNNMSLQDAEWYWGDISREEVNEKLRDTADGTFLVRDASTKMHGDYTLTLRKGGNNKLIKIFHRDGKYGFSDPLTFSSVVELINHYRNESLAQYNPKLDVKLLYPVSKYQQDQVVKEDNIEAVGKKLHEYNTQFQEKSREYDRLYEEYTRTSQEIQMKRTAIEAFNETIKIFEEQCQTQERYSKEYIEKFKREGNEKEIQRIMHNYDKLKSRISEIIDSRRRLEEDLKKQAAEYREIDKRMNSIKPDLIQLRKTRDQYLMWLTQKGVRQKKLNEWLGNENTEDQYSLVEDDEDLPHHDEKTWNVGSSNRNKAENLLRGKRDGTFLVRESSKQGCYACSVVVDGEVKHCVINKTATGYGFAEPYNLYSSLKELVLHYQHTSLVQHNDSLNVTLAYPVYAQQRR
Chain of 182 kDa tankyrase-1-binding protein (Homo sapiens) (Q9C0C2 whole entry): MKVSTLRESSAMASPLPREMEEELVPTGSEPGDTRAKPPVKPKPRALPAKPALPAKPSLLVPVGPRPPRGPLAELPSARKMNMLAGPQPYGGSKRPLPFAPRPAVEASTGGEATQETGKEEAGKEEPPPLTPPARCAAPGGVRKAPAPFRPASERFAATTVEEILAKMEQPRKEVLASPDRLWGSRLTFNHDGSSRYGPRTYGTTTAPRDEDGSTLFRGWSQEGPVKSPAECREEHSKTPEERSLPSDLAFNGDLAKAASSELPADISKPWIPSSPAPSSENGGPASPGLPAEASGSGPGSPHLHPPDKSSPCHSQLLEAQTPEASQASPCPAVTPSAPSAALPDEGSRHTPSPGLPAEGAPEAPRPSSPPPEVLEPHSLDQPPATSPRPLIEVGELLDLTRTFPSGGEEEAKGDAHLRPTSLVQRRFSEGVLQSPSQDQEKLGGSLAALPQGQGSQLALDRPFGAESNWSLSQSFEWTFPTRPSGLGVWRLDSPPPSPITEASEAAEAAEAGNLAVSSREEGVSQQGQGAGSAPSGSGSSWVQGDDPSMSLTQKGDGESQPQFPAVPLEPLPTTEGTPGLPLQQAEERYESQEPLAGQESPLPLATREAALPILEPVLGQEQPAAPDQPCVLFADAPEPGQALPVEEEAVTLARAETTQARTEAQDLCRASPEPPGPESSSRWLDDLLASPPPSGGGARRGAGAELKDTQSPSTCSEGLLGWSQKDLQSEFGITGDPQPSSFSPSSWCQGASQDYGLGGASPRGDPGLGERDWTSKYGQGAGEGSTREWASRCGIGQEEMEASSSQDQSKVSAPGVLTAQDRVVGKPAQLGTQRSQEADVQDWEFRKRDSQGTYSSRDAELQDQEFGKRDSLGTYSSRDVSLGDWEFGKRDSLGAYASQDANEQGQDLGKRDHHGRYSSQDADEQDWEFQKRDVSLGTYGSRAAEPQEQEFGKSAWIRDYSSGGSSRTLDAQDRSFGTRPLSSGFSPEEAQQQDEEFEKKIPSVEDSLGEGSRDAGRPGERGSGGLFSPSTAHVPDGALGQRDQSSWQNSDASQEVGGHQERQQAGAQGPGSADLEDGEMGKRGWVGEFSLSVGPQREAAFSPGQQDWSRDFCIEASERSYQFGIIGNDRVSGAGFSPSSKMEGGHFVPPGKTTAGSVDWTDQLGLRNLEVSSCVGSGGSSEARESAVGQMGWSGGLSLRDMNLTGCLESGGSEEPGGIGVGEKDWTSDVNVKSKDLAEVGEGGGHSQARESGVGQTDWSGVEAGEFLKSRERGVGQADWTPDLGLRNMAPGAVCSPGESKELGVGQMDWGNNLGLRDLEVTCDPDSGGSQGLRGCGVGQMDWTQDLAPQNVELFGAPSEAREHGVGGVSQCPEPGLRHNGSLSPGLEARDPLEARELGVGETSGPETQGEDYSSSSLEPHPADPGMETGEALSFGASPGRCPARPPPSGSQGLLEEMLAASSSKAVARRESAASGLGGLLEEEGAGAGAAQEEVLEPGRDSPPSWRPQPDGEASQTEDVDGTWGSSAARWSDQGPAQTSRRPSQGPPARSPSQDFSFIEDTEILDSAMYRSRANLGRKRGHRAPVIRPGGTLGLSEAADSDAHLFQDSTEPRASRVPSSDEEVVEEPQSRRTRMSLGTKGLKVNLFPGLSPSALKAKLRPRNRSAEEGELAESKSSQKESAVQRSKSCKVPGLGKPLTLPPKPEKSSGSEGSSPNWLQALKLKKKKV

With `COc1cccc(-n2c(SCCc3c[nH]c4ccccc34)nnc2-c2ccncc2)c1`, the Activity in the assay on HT-29 [1] was found to be 20.837%; in the assay with HT-29 [6], 42.657%. Moreover, the inhibition result (in assay [2]; in assay [3]; in assay [5]; in assay [7]; in the assay on HT-29 [8]; with HT-29 [9]) was “Active” each time. In the assay with HT-29 [10], the inhibition result was “Active”. Besides, the result with HT-29 [4] was Active.
On to `Fc1ccccc1-n1c(SCCc2c[nH]c3ccccc23)nnc1-c1ccncc1`, for which the result with HT-29 [11] and in the assay on HT-29 [14] was Active. In addition, the Activity with HT-29 [12] was determined as 18.982%; in the assay on HT-29 [19], 67.66%. The inhibition entry (in the assay with HT-29 [13]; in the assay with HT-29 [15]; in assay [16]; with HT-29 [17]; in assay [18]) was “Active” each time.
As for `COc1ccc(-n2c(SCCc3c[nH]c4ccccc34)nnc2-c2ccncc2)cc1`, the inhibition result in the assay with HT-29 [20], with HT-29 [21], in the assay on HT-29 [23], in the assay with HT-29 [24], in the assay with HT-29 [25] and with HT-29 [26] was “Active” each time. Besides, in the assay on HT-29 [27], the inhibition result was “Active”. Also, the Activity in the assay with HT-29 [22] stood at 59.672%. In the assay on HT-29 [28], the result was Active.
